Data as given in ChEMBL document CHEMBL2150881, “JD-5006 and JD-5037: peripherally restricted (PR) cannabinoid-1 receptor blockers related to SLV-319 (Ibipinabant) as metabolic disorder therapeutics devoid of CNS liabilities” (Bioorg Med Chem Lett, 2012).

Tests used:
Cannabinoid receptor 1 [1] = molecular target: T1, Cannabinoid receptor 1 (Homo sapiens, UniProt P21554); assay: Displacement of 3[H]ligand from recombinant human CB1 receptor
Summary of the method: (§1)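 Radioligand displacement from human recombinant CB1 and CB2 protein by a [³H] ligand. Initial screen at two concentrations in duplicate, with values >100 nM estimated. Percent inhibition read at 100 nM. IC₅₀ taken from four-point concentration curves run in duplicate.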

Cannabinoid receptor 2 = Cannabinoid receptor 2 (Homo sapiens, UniProt P34972); assay: Displacement of 3[H]ligand from recombinant human CB2 receptor; summary of the method: as §1
Cannabinoid receptor 2, sequence (P34972 whole entry): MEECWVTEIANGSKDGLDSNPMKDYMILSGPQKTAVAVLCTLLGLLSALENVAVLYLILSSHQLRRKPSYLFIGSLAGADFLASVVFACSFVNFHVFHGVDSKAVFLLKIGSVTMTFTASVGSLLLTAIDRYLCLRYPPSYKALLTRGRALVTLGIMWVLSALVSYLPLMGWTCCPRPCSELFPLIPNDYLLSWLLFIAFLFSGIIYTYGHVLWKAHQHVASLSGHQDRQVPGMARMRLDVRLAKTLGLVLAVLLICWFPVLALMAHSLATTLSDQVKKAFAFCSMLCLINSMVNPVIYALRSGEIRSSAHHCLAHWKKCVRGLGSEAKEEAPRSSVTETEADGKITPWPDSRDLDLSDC

[2] = Apparent permeability from apical to basolateral side in MDR expressing MDCK cells by LC-MS-MS analysis; format: ADME, cell-based, Canis lupus familiaris; settings: dog, MDCK-MDR1
Summary of the method: (§2)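 Permeability measured across MDR-MDCK kidney cell monolayers, giving apparent permeability (Papp) in the apical-to-basolateral and basolateral-to-apical directions.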

Mus musculus [3] = assay: In vivo receptor occupancy at CB1 receptor in mouse hippocampus assessed as inhibition of [3H]SR141716A binding at 3 mg/kg, po for 3 days measured after 1 hr post last dose; format: functional
Summary of the method: (§3)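 Chow-fed mice dosed orally once daily at 3 or 30 mg/kg for 3 consecutive days, killed 1 h after the last dose. [3H]SR141716A was given by lateral tail-vein injection 30 min before euthanasia. Hippocampus, cerebellum and brain stem (reference region) were scintillation-counted as DPM/mg. Binding potential = (receptor − reference)/reference. Occupancy (%) = 100 × (vehicle BP − drug BP)/vehicle BP. 5 animals per dose.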

Mus musculus [4] = assay: In vivo receptor occupancy at CB1 receptor in mouse hippocampus assessed as inhibition of [3H]SR141716A binding at 30 mg/kg, po for 3 days measured after 1 hr post last dose; format: functional; summary of the method: as §3
Mus musculus [5] = assay: In vivo receptor occupancy at CB1 receptor in mouse cerebellum assessed as inhibition of [3H]SR141716A binding at 3 mg/kg, po for 3 days measured after 1 hr post last dose; format: functional; summary of the method: as §3
[6] = molecular target: Cannabinoid receptor 1 (Mus musculus) (UniProt P47746); settings: Cerebellum, 30 mg/kg
Cannabinoid receptor 1 (Mus musculus), sequence (P47746 whole entry): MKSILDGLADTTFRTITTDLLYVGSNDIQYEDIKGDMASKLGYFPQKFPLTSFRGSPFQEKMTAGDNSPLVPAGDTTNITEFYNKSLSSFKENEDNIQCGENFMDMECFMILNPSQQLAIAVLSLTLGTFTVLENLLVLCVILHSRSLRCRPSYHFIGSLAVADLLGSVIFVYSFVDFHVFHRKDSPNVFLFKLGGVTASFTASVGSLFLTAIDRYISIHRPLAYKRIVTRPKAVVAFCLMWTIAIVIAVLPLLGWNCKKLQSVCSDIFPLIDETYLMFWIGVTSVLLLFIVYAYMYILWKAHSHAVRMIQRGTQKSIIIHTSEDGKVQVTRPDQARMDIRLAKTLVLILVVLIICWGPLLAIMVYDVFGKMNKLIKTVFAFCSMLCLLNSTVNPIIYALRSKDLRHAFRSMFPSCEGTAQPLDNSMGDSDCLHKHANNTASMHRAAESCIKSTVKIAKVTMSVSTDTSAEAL

[7] = Apparent permeability from basolateral to apical side in MDR expressing MDCK cells by LC-MS-MS analysis; format: ADME, cell-based, Canis lupus familiaris; settings: dog, MDCK-MDR1; summary of the method: as §2
[8] = Efflux ratio of permeability from […] in MDR expressing MDCK cells; format: ADME, cell-based, Canis lupus familiaris; settings: dog, MDCK-MDR1
Cannabinoid receptor 1 [9] = molecular target: T1, Cannabinoid receptor 1; assay: Displacement of 3[H]ligand from recombinant human CB1 receptor at 100 nM; summary of the method: as §1
[10] = Plasma concentration in chow fed mouse at 100 mg/kg, po for 3 days measured after 1 hr post last dose; format: ADME, organism-based; set-up: dose 100 mg/kg, route oral
Summary of the method: (§4)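 Chow-fed mice were dosed orally at 100 or 20 mg/kg for 3 consecutive days. Plasma and brain were taken 1 h after the last dose. Proteins were precipitated with 3× volume ice-cold acetonitrile containing internal standard, then centrifuged 15 min at 4 °C. Analysis by LC/MS/MS against calibrators in plasma or brain homogenate (1000 to 1.6 nM). Brain is given as ng/gm and also as % of plasma.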

Brain = assay: Drug uptake in chow fed mouse brain assessed per gram of tissue at 100 mg/kg, po for 3 days measured 1 hr post last dose; format: ADME, organism-based; set-up: dose 100 mg/kg, route oral; settings: in vivo; summary of the method: as §4

T1 sequence (P21554 whole entry): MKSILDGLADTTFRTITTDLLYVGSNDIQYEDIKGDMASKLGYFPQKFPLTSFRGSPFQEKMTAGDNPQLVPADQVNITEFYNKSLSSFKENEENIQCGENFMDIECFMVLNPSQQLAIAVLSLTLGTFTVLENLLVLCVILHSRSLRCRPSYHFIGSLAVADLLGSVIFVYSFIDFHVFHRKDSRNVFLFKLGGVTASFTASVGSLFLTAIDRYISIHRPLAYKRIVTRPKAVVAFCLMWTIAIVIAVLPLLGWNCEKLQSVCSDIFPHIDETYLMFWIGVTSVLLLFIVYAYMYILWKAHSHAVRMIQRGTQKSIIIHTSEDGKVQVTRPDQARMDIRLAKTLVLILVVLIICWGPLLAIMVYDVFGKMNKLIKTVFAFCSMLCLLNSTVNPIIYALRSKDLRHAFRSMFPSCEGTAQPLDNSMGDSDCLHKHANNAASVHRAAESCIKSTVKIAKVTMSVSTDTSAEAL

IC50 (Cannabinoid receptor 1 [1]) [nM]	IC50 (Cannabinoid receptor 2) [nM]	SMILES	further results
8.3	> 1000	NC(=O)[C@@H](N/C(=N\S(=O)(=O)c1ccc(Cl)cc1)N1CC(c2ccccc2)C(c2ccc(Cl)cc2)=N1)C1CCC1 (some centres undefined)	–
27	> 5000	C[C@H](NC(=O)[C@H](C)N/C(=N\S(=O)(=O)c1ccc(Cl)cc1)N1CC(c2ccccc2)C(c2ccc(Cl)cc2)=N1)C(N)=O (some centres undefined)	Papp A→B [2]: 0.3 ×10⁻⁶ cm/s
20	> 1000	C[C@H](N/C(=N\S(=O)(=O)c1ccc(Cl)cc1)N1CC(c2ccccc2)C(c2ccc(Cl)cc2)=N1)C(N)=O (some centres undefined)	Papp B→A [7]: 9.25 ×10⁻⁶ cm/s; Papp A→B [2]: 2.44 ×10⁻⁶ cm/s; efflux ratio [8]: 3.8
13	> 5000	NC(=O)[C@H](CO)N=C(NS(=O)(=O)c1ccc(Cl)cc1)N1CC(c2ccccc2)C(c2ccc(Cl)cc2)=N1 (some centres undefined)	–
–	> 5000	NC(=O)[C@H](Cc1ccccc1)N=C(NS(=O)(=O)c1ccc(Cl)cc1)N1CC(c2ccccc2)C(c2ccc(Cl)cc2)=N1 (some centres undefined)	–
32	> 5000	NC(=O)CCN=C(NS(=O)(=O)c1ccc(Cl)cc1)N1CC(c2ccccc2)C(c2ccc(Cl)cc2)=N1 (racemic)	Papp B→A [7]: 58 ×10⁻⁶ cm/s; Papp A→B [2]: 0.88 ×10⁻⁶ cm/s; efflux ratio [8]: 66
8.5	> 1000	CC(C)(N/C(=N\S(=O)(=O)c1ccc(Cl)cc1)N1CC(c2ccccc2)C(c2ccc(Cl)cc2)=N1)C(N)=O (racemic)	–
2	> 1000	CC(C)[C@H](N/C(=N\S(=O)(=O)c1ccc(Cl)cc1)N1CC(c2ccccc2)C(c2ccc(Cl)cc2)=N1)C(N)=O (some centres undefined)	Papp B→A [7]: 16.6 ×10⁻⁶ cm/s; Papp A→B [2]: 1.08 ×10⁻⁶ cm/s; concentration at 1 h [10]: 3850 ng/mL; Drug uptake (Brain; BLD = below limit of detection): BLD
2	> 5000	CC(C)(C)[C@H](N/C(=N\S(=O)(=O)c1ccc(Cl)cc1)N1CC(c2ccccc2)C(c2ccc(Cl)cc2)=N1)C(N)=O (some centres undefined)	Papp B→A [7]: < 0.1 ×10⁻⁶ cm/s; Papp A→B [2]: 0.7 ×10⁻⁶ cm/s
100	> 5000	CC(C)[C@H](N/C(=N\S(=O)(=O)c1ccc(Cl)cc1)N1CC(c2ccccc2)C(c2ccc(Cl)cc2)=N1)C(=O)N[C@@H](C)C(N)=O (some centres undefined)	–
66	> 5000	NC(=O)[C@@H](O)CCN/C(=N\S(=O)(=O)c1ccc(Cl)cc1)N1CC(c2ccccc2)C(c2ccc(Cl)cc2)=N1 (some centres undefined)	–
10	> 1000	C[C@H](N/C(=N\S(=O)(=O)c1ccc(Cl)cc1)N1CC(c2ccccc2)C(c2ccc(Cl)cc2)=N1)C(=O)NCC(N)=O (some centres undefined)	–
7	> 5000	C[C@@H](O)[C@H](N/C(=N/S(=O)(=O)c1ccc(Cl)cc1)N1CC(c2ccccc2)C(c2ccc(Cl)cc2)=N1)C(N)=O (some centres undefined)	Papp B→A [7]: 18.6 ×10⁻⁶ cm/s; Papp A→B [2]: < 0.9 ×10⁻⁶ cm/s; efflux ratio [8]: > 20
7	> 1000	C[C@@H](O)[C@H](N/C(=N\S(=O)(=O)c1ccc(Cl)cc1)N1CC(c2ccccc2)C(c2ccc(Cl)cc2)=N1)C(=O)N[C@@H](CO)C(N)=O (some centres undefined)	–
> 1000	–	CC(C)[C@H](N/C(=N\S(=O)(=O)c1ccc(Cl)cc1)N1C[C@@H](c2ccccc2)C(c2ccc(Cl)cc2)=N1)C(N)=O	–
26	> 1000	CC(CN/C(=N\S(=O)(=O)c1ccc(Cl)cc1)N1CC(c2ccccc2)C(c2ccc(Cl)cc2)=N1)C(N)=O (racemic)	–
> 100	> 5000	C[C@H](O)[C@@H](N=C(NS(=O)(=O)c1ccc(Cl)cc1)N1CC(c2ccccc2)C(c2ccc(Cl)cc2)=N1)C(N)=O (some centres undefined)	–

The remaining lines, values behind:

SMILES	IC50 (Cannabinoid receptor 1 [1]) [nM]	IC50 (Cannabinoid receptor 2) [nM]	further results
O=C(O)[C@@H](O)CCN=C(NS(=O)(=O)c1ccc(Cl)cc1)N1CC(c2ccccc2)C(c2ccc(Cl)cc2)=N1 (some centres undefined)	> 1000	–	–
C[C@H](N=C(NS(=O)(=O)c1ccc(Cl)cc1)N1CC(c2ccccc2)C(c2ccc(Cl)cc2)=N1)C(=O)O (some centres undefined)	> 1000	–	–
COc1cccc(S(=O)(=O)/N=C(\N[C@H](C(N)=O)C(C)C)N2CC(c3ccccc3)C(c3ccc(Cl)cc3)=N2)c1 (some centres undefined)	4	> 1000	–
NC(=O)CN=C(NS(=O)(=O)c1ccc(Cl)cc1)N1CC(c2ccccc2)C(c2ccc(Cl)cc2)=N1 (single isomer, unassigned; enantiomer 2)	> 1000	> 1000	–
CC(C)[C@H](N/C(=N\S(=O)(=O)c1ccc(Cl)cc1)N1C[C@H](c2ccccc2)C(c2ccc(Cl)cc2)=N1)C(N)=O	0.5	> 1000	Occ (Mus musculus [3]): 10%; Occ (Mus musculus [4]): 0%; Occ (Mus musculus [5]): 0%; Occ [6]: 0%
NC(=O)C[C@H](N=C(NS(=O)(=O)c1ccc(Cl)cc1)N1CC(c2ccccc2)C(c2ccc(Cl)cc2)=N1)C(N)=O (some centres undefined)	> 100	> 5000	–
C[C@H](N/C(=N\S(=O)(=O)c1ccc(O)cc1)N1CC(c2ccccc2)C(c2ccc(Cl)cc2)=N1)C(N)=O (some centres undefined)	> 500	> 5000	–
O=C(O)CN=C(NS(=O)(=O)c1ccc(Cl)cc1)N1CC(c2ccccc2)C(c2ccc(Cl)cc2)=N1 (centres undefined)	> 1000	–	–
CN=C(NS(=O)(=O)c1ccc(OCC(=O)O)cc1)N1CC(c2ccccc2)C(c2ccc(Cl)cc2)=N1 (racemic)	> 5000	–	–
NC(=O)[C@H](Cc1ccccc1)N/C(=N\S(=O)(=O)c1ccc(Cl)cc1)N1CC(c2ccccc2)C(c2ccc(Cl)cc2)=N1 (some centres undefined)	–	–	inhibition (Cannabinoid receptor 1 [9]): 61%
CC(C)[C@H](N/C(=N\S(=O)(=O)c1ccc(Cl)cc1)N1CC(c2ccccc2)C(c2ccc(Cl)cc2)=N1)C(=O)NCC(N)=O (some centres undefined)	> 100	> 1000	–
NC(=O)CN=C(NS(=O)(=O)c1ccc(O)cc1)N1CC(c2ccccc2)C(c2ccc(Cl)cc2)=N1 (centres undefined)	> 100	5000	–
COC(=O)CN/C(=N\S(=O)(=O)c1ccc(Cl)cc1)N1CC(c2ccccc2)C(c2ccc(Cl)cc2)=N1 (centres undefined)	–	–	inhibition (Cannabinoid receptor 1 [9]): 88%
CN/C(=N\S(=O)(=O)c1ccc(NC(C)=O)cc1)N1CC(c2ccccc2)C(c2ccc(Cl)cc2)=N1 (racemic)	> 1000	–	–
CN/C(=N\S(=O)(=O)c1ccc(C(N)=O)cc1)N1CC(c2ccccc2)C(c2ccc(Cl)cc2)=N1 (racemic)	> 5000	–	–
CN=C(NS(=O)(=O)c1ccc(OCC(N)=O)cc1)N1CC(c2ccccc2)C(c2ccc(Cl)cc2)=N1 (racemic)	> 5000	–	–

SMILES	IC50 (Cannabinoid receptor 1 [1]) [nM]	IC50 (Cannabinoid receptor 2) [nM]	further results
C[C@H](N=C(NS(=O)(=O)c1ccc(Cl)cc1)N1CC(c2ccccc2)C(c2ccc(Cl)cc2)=N1)C(=O)N[C@@H](CO)C(N)=O (some centres undefined)	8	> 5000	–
CN=C(NS(=O)(=O)c1ccc(OC)cc1)N1CC(c2ccccc2)C(c2ccc(Cl)cc2)=N1 (racemic)	100	–	–
CCOC(=O)Nc1ccc(S(=O)(=O)NC(=NC)N2CC(c3ccccc3)C(c3ccc(Cl)cc3)=N2)cc1 (racemic)	300	–	–
COc1ccc(S(=O)(=O)NC(=N[C@H](C(=O)NCC(N)=O)C(C)C)N2CC(c3ccccc3)C(c3ccc(Cl)cc3)=N2)cc1 (some centres undefined)	> 100	> 5000	–
CN/C(=N\S(=O)(=O)c1ccc(C(=O)O)cc1)N1CC(c2ccccc2)C(c2ccc(Cl)cc2)=N1 (racemic)	> 5000	–	–
NC(=O)CN=C(NS(=O)(=O)c1ccc(Cl)cc1)N1CC(c2ccccc2)C(c2ccc(Cl)cc2)=N1 (single isomer, unassigned; enantiomer 1)	32	> 5000	concentration at 1 h [10]: 16700 ng/mL; Drug uptake (Brain): 685 ng/g; Occ (Mus musculus [3]): 10%; Occ (Mus musculus [4]): 3%; Occ (Mus musculus [5]): 0%
CCOC(=O)[C@@H](O)CCN/C(=N\S(=O)(=O)c1ccc(Cl)cc1)N1CC(c2ccccc2)C(c2ccc(Cl)cc2)=N1 (some centres undefined)	–	–	inhibition (Cannabinoid receptor 1 [9]): 53%
COc1ccc(S(=O)(=O)/N=C(\N[C@@H](C)C(=O)N[C@@H](CO)C(N)=O)N2CC(c3ccccc3)C(c3ccc(Cl)cc3)=N2)cc1 (some centres undefined)	> 100	> 5000	–
CN=C(NS(=O)(=O)c1ccc(C(=O)NO)cc1)N1CC(c2ccccc2)C(c2ccc(Cl)cc2)=N1 (racemic)	> 5000	–	–
CCOC(=O)c1ccc(S(=O)(=O)NC(=NC)N2CC(c3ccccc3)C(c3ccc(Cl)cc3)=N2)cc1 (racemic)	100	–	–
COc1ccc(S(=O)(=O)NC(=N[C@@H](C)C(N)=O)N2CC(c3ccccc3)C(c3ccc(Cl)cc3)=N2)cc1 (some centres undefined)	70	> 5000	–
COC(=O)[C@H](C)N/C(=N\S(=O)(=O)c1ccc(Cl)cc1)N1CC(c2ccccc2)C(c2ccc(Cl)cc2)=N1 (some centres undefined)	–	–	inhibition (Cannabinoid receptor 1 [9]): 96%
NC(=O)CN/C(=N\S(=O)(=O)c1ccc(Cl)cc1)N1CC(c2ccccc2)C(c2ccc(Cl)cc2)=N1 (single isomer, unassigned; enantiomer 1)	–	–	Occ [6]: 0%
COc1ccc(S(=O)(=O)NC(=NCC(N)=O)N2CC(c3ccccc3)C(c3ccc(Cl)cc3)=N2)cc1 (centres undefined)	100	> 5000	–
CNC(=NS(=O)(=O)c1ccc(Cl)cc1)N1CC(c2ccccc2)C(c2ccc(Cl)cc2)=N1 (racemic) [RAC-IBIPINABANT]	–	–	Papp B→A [7]: 10 ×10⁻⁶ cm/s; Papp A→B [2]: 9.45 ×10⁻⁶ cm/s; concentration at 1 h [10]: 5130 ng/mL; Drug uptake (Brain): 2080 ng/g
